Test results published in ChEMBL document CHEMBL2010740, “Synthesis and evaluation of 2-amido-3-carboxamide thiophene CB₂ receptor agonists for pain management” (Bioorg Med Chem Lett, 2012).

Columns and labels:
[1] = biological target: Cannabinoid receptor 1 (Homo sapiens, UniProt P21554); assay: Displacement of [3H]CP-55940 from human recombinant CB1 receptor expressed in CHO cells after 90 mins; type: cell-based
Outline: (§1)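 Competitive binding: [³H]CP-55,940 displaced from membranes of HEK 293 cells stably transfected with human or rat CB₂, or CHO cells stably transfected with human or rat CB₁. Reported as pKi. Determinations >2 (duplicate of duplicate).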

[2] = biological target: T1, Cannabinoid receptor 2 (Rattus norvegicus, UniProt Q9QZN9); assay: Displacement of [3H]CP-55940 from rat recombinant CB2 receptor expressed in HEK293 cells after 90 mins; type: cell-based; outline: as §1
T1 sequence (Q9QZN9 whole entry): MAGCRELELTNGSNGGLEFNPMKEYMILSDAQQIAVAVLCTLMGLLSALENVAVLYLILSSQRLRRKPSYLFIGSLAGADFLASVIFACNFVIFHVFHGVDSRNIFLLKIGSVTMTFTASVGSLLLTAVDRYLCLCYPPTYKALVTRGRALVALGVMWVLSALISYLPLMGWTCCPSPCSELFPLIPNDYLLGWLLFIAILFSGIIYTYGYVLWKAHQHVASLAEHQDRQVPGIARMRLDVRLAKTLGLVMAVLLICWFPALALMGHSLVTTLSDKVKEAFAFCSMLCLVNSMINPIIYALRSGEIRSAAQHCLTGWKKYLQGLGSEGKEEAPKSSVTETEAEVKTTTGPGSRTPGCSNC

[3] = biological target: T2, Cannabinoid receptor 2 (Homo sapiens, UniProt P34972); assay: Displacement of [3H]CP-55940 from human recombinant CB2 receptor expressed in HEK293 cells after 90 mins; type: cell-based; outline: as §1
[4] = biological target: T2, Cannabinoid receptor 2; assay: Agonist activity at human recombinant CB2 receptor expressed in HEK293 cells co-expressing chimeric Gaq/o protein by FLIPR assay; type: functional, cell-based
Outline: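 FLIPR functional assay in HEK 293 cells stably co-expressing chimeric Gαq/o protein and the CB receptor. Net peak evoked response was compared with the peak response to CP-55,940.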

T2 sequence (P34972 whole entry): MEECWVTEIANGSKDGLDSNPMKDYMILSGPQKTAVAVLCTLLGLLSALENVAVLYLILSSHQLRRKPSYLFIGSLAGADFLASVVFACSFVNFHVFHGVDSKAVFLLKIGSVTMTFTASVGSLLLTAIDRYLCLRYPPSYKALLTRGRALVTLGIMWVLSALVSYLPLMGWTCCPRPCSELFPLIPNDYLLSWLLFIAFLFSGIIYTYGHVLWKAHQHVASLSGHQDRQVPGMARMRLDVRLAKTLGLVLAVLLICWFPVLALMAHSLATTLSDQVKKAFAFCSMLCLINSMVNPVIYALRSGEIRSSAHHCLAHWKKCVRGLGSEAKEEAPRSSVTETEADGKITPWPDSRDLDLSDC
Cannabinoid receptor 1, sequence (P21554 whole entry): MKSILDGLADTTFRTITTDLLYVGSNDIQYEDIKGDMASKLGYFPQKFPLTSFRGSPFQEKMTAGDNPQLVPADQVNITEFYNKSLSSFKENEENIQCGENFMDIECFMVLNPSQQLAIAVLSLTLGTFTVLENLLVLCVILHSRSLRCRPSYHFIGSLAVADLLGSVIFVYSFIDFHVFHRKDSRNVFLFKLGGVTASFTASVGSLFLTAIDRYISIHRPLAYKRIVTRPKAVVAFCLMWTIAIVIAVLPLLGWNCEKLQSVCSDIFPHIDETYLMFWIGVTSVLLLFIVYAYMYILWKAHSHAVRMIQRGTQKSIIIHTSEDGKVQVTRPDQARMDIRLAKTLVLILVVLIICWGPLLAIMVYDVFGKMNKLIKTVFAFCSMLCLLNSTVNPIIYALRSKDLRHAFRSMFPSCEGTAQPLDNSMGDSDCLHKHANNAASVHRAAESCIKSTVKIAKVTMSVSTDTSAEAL

| SMILES | Ki [1] | Ki [2] | Ki [3] | IC50 [4] |
| --- | --- | --- | --- | --- |
| CCCNC(=O)c1c(NC(=O)c2c(F)cccc2C(F)(F)F)sc2c1CCOC2 | > 10 µM | 0.331 µM | 0.105 µM | – |
| CCCNC(=O)c1c(NC(=O)C23CC4CC(CC2C4)C3)sc2c1CCN(C)C2 | > 10 µM | 0.00589 µM | 0.0912 µM | > 10 µM |
